Results on 3 molecules are retold here after ChEMBL document CHEMBL4038305, “Benzoxaborole Antimalarial Agents. Part 5. Lead Optimization of Novel Amide Pyrazinyloxy Benzoxaboroles and Identification of a Preclinical Candidate” (J Med Chem, 2017).

Data set [1] concerns Lymphocyte. As to the kind of experiment: Genotoxicity in human lymphocytes at 0.5 to 355 ug/mL after 3 to 28 hrs in absence of rat liver S9 fraction by micronucleus assay. It counts as toxicity, cell-based.
A further data set deals with Plasmodium berghei. As to the kind of experiment: Antimalarial activity against Plasmodium berghei infected in Swiss Webster mouse assessed as mouse survival rate at 3 mg/kg administered once daily via oral gavage for 4 consecutive days beginning 1 hr after infection measured on day 6 post infection relative to control. It counts as functional. A digest of the protocol: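 P. berghei-infected erythrocytes taken from a previously infected mouse were injected intraperitoneally. Oral dosing, once daily for 4 consecutive days, began 1 h after infection, in polyethylene glycol 300/propylene glycol/water (55/25/20 by weight). Chloroquine at 30 mg/kg was the positive control, with a vehicle-only group. Percent survival was recorded daily from day 4 to day 20.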

The test system of data set [2] is Plasmodium falciparum. As to the kind of experiment: Antimalarial activity against intraerythrocytic stage of Plasmodium falciparum assessed as time required for maximal killing effect at 30 times IC50 preincubated for 24 hrs followed by [3H]-hypoxanthine addition measured after 24 hrs by scintillation counting method. It is filed as functional. A digest of the protocol:
(§1)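 In vitro P. falciparum parasite reduction ratio assay run at 10×, 30× and 100× IC50. Derived parameters: lag phase (time to maximal killing), PRR (parasites killed per life cycle) and PCT99.9% (time to clear 99.9% of the initial parasite population).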

Data set [3] relates to Salmonella typhimurium. As to the kind of experiment: Genotoxicity in Salmonella typhimurium TA98 assessed as number of revertants per plate at 5 ug/plate in absence of rat liver S9 fraction by Ames test (reference value: 14 +/- 6). It counts as toxicity. The note with it: salmonella enterica subsp. enterica serovar typhimurium.
For data set [4], the system named is Salmonella typhimurium. Kind of data set: Genotoxicity in Salmonella typhimurium TA100 assessed as number of revertants per plate at 15 ug/plate in absence of rat liver S9 fraction by Ames test (reference value: 154 +/- 9). It counts as toxicity. As to conditions: salmonella enterica subsp. enterica serovar typhimurium. For orientation: The Ames test uses bacterial strains that need an amino acid and regain growth without it when mutated back.

Data set [5] in a line: AUC (0 to infinity) in Sprague-Dawley rat at 5 mg/kg, po via gavage by HPLC/MS analysis. It is filed as ADME, organism-based. Details: dose 5 mg/kg, route oral, time infinity. The note with it: in vivo.
For data set [6], the system named is Salmonella typhimurium. Kind of data set: Genotoxicity in Salmonella typhimurium TA98 assessed as number of revertants per plate at 5000 ug/plate in absence of rat liver S9 fraction by Ames test (reference value: 14 +/- 6). It counts as toxicity. The note with it: salmonella enterica subsp. enterica serovar typhimurium.
Another data set has as its system Escherichia coli. As to the kind of experiment: Genotoxicity in Escherichia coli WP2uvrA assessed as number of revertants per plate at 500 ug/plate in presence of rat liver S9 fraction by Ames test (reference value: 42 +/- 6). It is filed as toxicity.
Data set [7] concerns Plasmodium falciparum. Kind of data set: Antimalarial activity against intraerythrocytic stage of Plasmodium falciparum assessed as parasite reduction ratio at 10 times IC50 preincubated for 24 hrs followed by [3H]-hypoxanthine addition measured after 24 hrs by scintillation counting method. It counts as functional. A digest of the protocol:
as §1

The subject of data set [8] is Lymphocyte. As to the kind of experiment: Genotoxicity in human lymphocytes assessed as increase in frequency of micronucleated cells at 355.15 ug/mL after 28 hrs in absence of rat liver S9 fraction by micronucleus assay (reference value: 0.74%). It is filed as toxicity, cell-based.
In data set [9] the test system is Lymphocyte. Kind of data set: Genotoxicity in human lymphocytes assessed as replication index at 355.15 ug/mL after 3 hrs in absence of rat liver S9 fraction by micronucleus assay relative to control. It is filed as toxicity, cell-based. A digest of the protocol: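 Human lymphocytes exposed for 3 h with or without rat liver S9, or 28 h without S9, with 1% DMSO as vehicle control. Replication index = (binucleated + 2 × multinucleated cells)/total cells. Cytotoxicity (%) = 100 − (RI treated/RI vehicle) × 100.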

On to `Cc1c(Oc2cnc(C(=O)NCCO)cn2)ccc2c1B(O)OC2`, for which the Activity result with Lymphocyte [1] was “Non-Toxic”.

For the molecule `Cc1c(Oc2cnc(C(=O)NC(C)CO)cn2)ccc2c1B(O)OC2` (stereo unspecified), the survival at 3 mg/kg with Plasmodium berghei was determined as 60%.

Regarding `Cc1c(Oc2cnc(C(=O)N3CC(C)(O)C3)cn2)ccc2c1B(O)OC2`, the Time in the data set with Plasmodium falciparum [2] is 0 h. Besides, the Activity worked out at 12 with Salmonella typhimurium [3]; 126 in the data set with Salmonella typhimurium [4]; 9 in the data set with Salmonella typhimurium [6]; 35 in the data set on Escherichia coli; 0.95% in the data set on Lymphocyte [8]; 7% in the data set on Lymphocyte [9]. Moreover, the total exposure AUC(0-inf) (in general, the area under the concentration-time curve extrapolated to infinity) in data set [5] is 20800 ng·h/mL. For the same molecule, the “log(ratio)” value in the data set on Plasmodium falciparum [7] was 4.1.
